From ChEMBL document CHEMBL1811881, “Development of 3-substituted-androsterone derivatives as potent inhibitors of 17β-hydroxysteroid dehydrogenase type 3” (Bioorg Med Chem, 2011)

Tests used:
Assay type in all cases: cell-based
[1] = molecular target: T1, 17-beta-hydroxysteroid dehydrogenase type 3 (Homo sapiens) (UniProt P37058); assay: Inhibition of 17Beta-HSD3 expressed in homogenized HEK293 cells assessed as transformation of [14C]-4-androstene-3,17-dione into [14C]-testosterone in presence of NADPH at 0.01 uM
T1 sequence (whole entry): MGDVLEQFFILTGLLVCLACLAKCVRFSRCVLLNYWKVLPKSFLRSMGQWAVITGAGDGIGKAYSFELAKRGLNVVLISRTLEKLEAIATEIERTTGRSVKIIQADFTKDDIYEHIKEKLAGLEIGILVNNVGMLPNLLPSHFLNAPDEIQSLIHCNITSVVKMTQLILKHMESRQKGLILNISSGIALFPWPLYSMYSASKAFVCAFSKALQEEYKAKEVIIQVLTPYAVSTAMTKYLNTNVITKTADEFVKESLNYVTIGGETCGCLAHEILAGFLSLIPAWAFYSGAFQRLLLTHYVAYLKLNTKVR
How it was run: (§1)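 HEK-293 cells overexpressing 17β-HSD3 were briefly homogenized. The enzyme assay measured conversion of 50 nM [4-14C]-4-androstene-3,17-dione to [14C]-testosterone with NADPH in excess (5 mM). Inhibitor was dissolved in ethanol, and the ethanol-only control was used to derive % inhibition at each concentration. Error 10%.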

[2] = molecular target: T1, 17-beta-hydroxysteroid dehydrogenase type 3 (Homo sapiens); assay: Inhibition of 17Beta-HSD3 expressed in homogenized HEK293 cells assessed as transformation of [14C]-4-androstene-3,17-dione into [14C]-testosterone in presence of NADPH at 0.1 uM; how it was run: as §1
[3] = molecular target: T1, 17-beta-hydroxysteroid dehydrogenase type 3 (Homo sapiens); assay: Inhibition of 17Beta-HSD3 expressed in intact HEK293 cells assessed as transformation of [14C]-4-androstene-3,17-dione into [14C]-testosterone in presence of NADPH at 1 uM after 1 hr incubation
How it was run: (§2)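 HEK-293 cells were grown in MEM with 10% FBS at 37 °C under 5% CO2, seeded at 200,000 cells/well, and transfected with 2 µg/well of a 17β-HSD3 expression plasmid. Intact cells then got 50 nM [4-14C]-4-androstene-3,17-dione plus inhibitor in ethanol (0.5% v/v) for 1 h. Radiolabelled steroids were extracted from the medium and quantified. Triplicate; % transformation was used to derive IC50.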

[4] = molecular target: T1, 17-beta-hydroxysteroid dehydrogenase type 3 (Homo sapiens); assay: Inhibition of 17Beta-HSD3 expressed in homogenized HEK293 cells assessed as transformation of [14C]-4-androstene-3,17-dione into [14C]-testosterone in presence of NADPH at 1 uM; how it was run: as §1
[5] = molecular target: T1, 17-beta-hydroxysteroid dehydrogenase type 3 (Homo sapiens); assay: Inhibition of 17Beta-HSD3 expressed in intact HEK293 cells assessed as transformation of [14C]-4-androstene-3,17-dione into [14C]-testosterone in presence of NADPH at 0.1 uM after 1 hr incubation; how it was run: as §2

| Compound | inhibition [1] | inhibition [2] | inhibition [3] | inhibition [4] | inhibition [5] |
| --- | --- | --- | --- | --- | --- |
| C[C@]12CC[C@](O)(CN3CCN(C(=O)C4CCCCC4)CC3)C[C@@H]1CC[C@@H]1[C@@H]2CC[C@]2(C)C(=O)CC[C@@H]12 | 19% | 75% | 70% |  |  |
| C[C@]12CC[C@](O)(CN3CCN(Cc4cccc(SC(F)(F)F)c4)CC3)C[C@@H]1CC[C@@H]1[C@@H]2CC[C@]2(C)C(=O)CC[C@@H]12 | 3% | 91% | 62% |  |  |
| CCN(CC)C[C@@]1(O)CC[C@@]2(C)[C@@H](CC[C@@H]3[C@@H]2CC[C@]2(C)C(=O)CC[C@@H]32)C1 | 0% | 10% | 14% | 60% |  |
| C[C@@H]1CN(Cc2cccnc2)[C@@H](C)CN1C[C@@]1(O)CC[C@@]2(C)[C@@H](CC[C@@H]3[C@@H]2CC[C@]2(C)C(=O)CC[C@@H]32)C1 | 17% | 47% | 58% |  |  |
| C[C@@H]1CN(Cc2cccc(Cl)c2)[C@@H](C)CN1C[C@@]1(O)CC[C@@]2(C)[C@@H](CC[C@@H]3[C@@H]2CC[C@]2(C)C(=O)CC[C@@H]32)C1 | 26% | 84% | 55% |  |  |
| C[C@]12CC[C@](O)(CN3CCN(S(=O)(=O)c4cccc(C(F)(F)F)c4)CC3)C[C@@H]1CC[C@@H]1[C@@H]2CC[C@]2(C)C(=O)CC[C@@H]12 | 21% | 82% | 71% |  |  |
| C[C@@H]1CN(Cc2cccc(SC(F)(F)F)c2)[C@@H](C)CN1C[C@@]1(O)CC[C@@]2(C)[C@@H](CC[C@@H]3[C@@H]2CC[C@]2(C)C(=O)CC[C@@H]32)C1 | 18% | 88% | 58% |  |  |
| C[C@]12CC[C@](O)(CN3CCC(N4CCCCC4)CC3)C[C@@H]1CC[C@@H]1[C@@H]2CC[C@]2(C)C(=O)CC[C@@H]12 | 0% | 4% | 20% | 69% |  |
| C[C@]12CC[C@@]3(C[C@@H]1CC[C@@H]1[C@@H]2CC[C@]2(C)C(=O)CC[C@@H]12)CN(CCO)C(=O)O3 | 0% | 9% |  | 38% | 16% |
| C[C@]12CC[C@](O)(CN3CCCCC3)C[C@@H]1CC[C@@H]1[C@@H]2CC[C@]2(C)C(=O)CC[C@@H]12 | 9% | 19% | 23% | 69% |  |
| C[C@]12CC[C@@]3(C[C@@H]1CC[C@@H]1[C@@H]2CC[C@]2(C)C(=O)CC[C@@H]12)CN(C1CCCCC1)C(=O)O3 | 13% | 75% |  | 78% | 29% |
| C[C@]12CC[C@](O)(CN3CCN(Cc4cccc(Cl)c4)CC3)C[C@@H]1CC[C@@H]1[C@@H]2CC[C@]2(C)C(=O)CC[C@@H]12 | 26% | 85% | 75% |  |  |
| C[C@]12CC[C@](O)(CN3CCC(Cc4ccccc4)CC3)C[C@@H]1CC[C@@H]1[C@@H]2CC[C@]2(C)C(=O)CC[C@@H]12 | 40% | 82% | 52% | 90% |  |
| CN1CCN(C[C@@]2(O)CC[C@@]3(C)[C@@H](CC[C@@H]4[C@@H]3CC[C@]3(C)C(=O)CC[C@@H]43)C2)CC1 | 0% | 0% |  | 40% | 2% |
| C[C@]12CC[C@@]3(C[C@@H]1CC[C@@H]1[C@@H]2CC[C@]2(C)C(=O)CC[C@@H]12)CN(CCN1CCCCC1)C(=O)O3 | 0% | 0% |  | 21% | 10% |
| C[C@]12CC[C@](O)(CN3CCN(c4ccccc4)CC3)C[C@@H]1CC[C@@H]1[C@@H]2CC[C@]2(C)C(=O)CC[C@@H]12 | 13% | 78% | 68% | 89% |  |
| CN(Cc1ccccc1)C[C@@]1(O)CC[C@@]2(C)[C@@H](CC[C@@H]3[C@@H]2CC[C@]2(C)C(=O)CC[C@@H]32)C1 | 28% | 79% | 92% | 89% | 48% |
| CCCCN(CCCC)C[C@@]1(O)CC[C@@]2(C)[C@@H](CC[C@@H]3[C@@H]2CC[C@]2(C)C(=O)CC[C@@H]32)C1 | 13% | 70% | 90% | 85% | 53% |
| C[C@]12CC[C@](O)(CN3CCN(Cc4cccnc4)CC3)C[C@@H]1CC[C@@H]1[C@@H]2CC[C@]2(C)C(=O)CC[C@@H]12 | 10% | 33% | 63% |  |  |
| Cc1cccc(OCCN2C[C@]3(CC[C@@]4(C)[C@@H](CC[C@@H]5[C@@H]4CC[C@]4(C)C(=O)CC[C@@H]54)C3)OC2=O)c1 | 13% | 85% |  | 95% | 40% |
| C[C@]12CC[C@](O)(CN3CCN(Cc4ccccc4)CC3)C[C@@H]1CC[C@@H]1[C@@H]2CC[C@]2(C)C(=O)CC[C@@H]12 | 35% | 72% | 80% | 90% | 37% |
| C[C@@H]1CN(Cc2cccc(C(F)(F)F)c2)[C@@H](C)CN1C[C@@]1(O)CC[C@@]2(C)[C@@H](CC[C@@H]3[C@@H]2CC[C@]2(C)C(=O)CC[C@@H]32)C1 | 31% | 89% | 78% |  |  |
| COc1ccc(CN2C[C@]3(CC[C@@]4(C)[C@@H](CC[C@@H]5[C@@H]4CC[C@]4(C)C(=O)CC[C@@H]54)C3)OC2=O)cc1 | 5% | 84% |  | 93% | 43% |
| CCCN(CCN1C[C@]2(CC[C@@]3(C)[C@@H](CC[C@@H]4[C@@H]3CC[C@]3(C)C(=O)CC[C@@H]43)C2)OC1=O)C(=O)CC | 0% | 35% |  | 80% | 25% |
| CCN(CCN1C[C@]2(CC[C@@]3(C)[C@@H](CC[C@@H]4[C@@H]3CC[C@]3(C)C(=O)CC[C@@H]43)C2)OC1=O)Cc1ccccc1 | 14% | 71% |  | 93% | 40% |
| CCN(CCN1C[C@]2(CC[C@@]3(C)[C@@H](CC[C@@H]4[C@@H]3CC[C@]3(C)C(=O)CC[C@@H]43)C2)OC1=O)C1CCCCC1 | 2% | 21% |  | 72% | 2% |
